ChEMBL document CHEMBL4229446, “Development of Novel Monoamine Oxidase-B (MAO-B) Inhibitors with Reduced Blood-Brain Barrier Permeability for the Potential Management of Noncentral Nervous System (CNS) Diseases” (J Med Chem, 2018)

How the values were obtained:
[1] = Metabolic stability in mouse liver microsomes assessed as parent compound remaining at 1 uM after 60 mins by UPLC-MS/MS analysis; type: ADME, microsome; conditions: liver microsomes, read-out: Stability
Summary of the method: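 Compound at 1 μM with 0.5 mg/mL mouse or human liver microsomes in 100 mM potassium phosphate pH 7.4, 3.3 mM MgCl2, 1 mM NADPH, at 37 °C. Started with NADPH; minus-NADPH control run. Stopped at 0, 5, 15, 30, 45 and 60 min with acetonitrile/formic acid plus internal standard. Parent remaining by UPLC-MS/MS, in triplicate.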

[2] = Cmax in C57BL/6 mouse plasma at 23.4 mg/kg, iv administered as single dose measured 24 hrs by UPLC-MS/MS analysis; type: ADME, organism-based; set-up: dose 23.4 mg/kg, route intravenous
Summary of the method: (§1)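 21 animals dosed at 0 min, 3 killed per time point (0, 5, 15, 30 min, 1, 4, 24 h). Plasma extracted by protein precipitation/phospholipid removal. Brain homogenized in 50 mM ammonium formate, then extracted in acidified organic solvent. Both quantified by UPLC-MS/MS (MRM), brain ng/g taken as ng/mL. Noncompartmental analysis. Kp = AUClast brain/plasma.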

[3] = AUClast in C57BL/6 mouse plasma at 23.4 mg/kg, iv administered as single dose measured 24 hrs by UPLC-MS/MS analysis; type: ADME, organism-based; set-up: dose 23.4 mg/kg, time 0 - last, route intravenous; summary of the method: as §1
[4] = Tmax in C57BL/6 mouse brain at 23.4 mg/kg, iv administered as single dose measured 24 hrs by UPLC-MS/MS analysis; type: ADME, organism-based; summary of the method: as §1
[5] = Cmax in C57BL/6 mouse brain at 23.4 mg/kg, iv administered as single dose measured 24 hrs by UPLC-MS/MS analysis; type: ADME, organism-based; set-up: dose 23.4 mg/kg, route intravenous; summary of the method: as §1
[6] = AUClast in C57BL/6 mouse plasma at 23.4 mg/kg, sc administered as single dose measured 24 hrs by UPLC-MS/MS analysis; type: ADME, organism-based; set-up: dose 23.4 mg/kg, time 0 - last, route subcutaneous
Summary of the method: (§2)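 15 animals dosed, 3 killed at each of 1, 2, 4, 6 and 24 h. Plasma and brain homogenate (ammonium formate, acidified organic extraction) assayed by UPLC-MS/MS, brain ng/g taken as ng/mL. Noncompartmental parameters exclude values above/below quantification limit or undetected. Kp = AUClast brain/plasma.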

[7] = Tmax in C57BL/6 mouse brain at 23.4 mg/kg, sc administered as single dose measured 24 hrs by UPLC-MS/MS analysis; type: ADME, organism-based; summary of the method: as §2
[8] = Tmax in C57BL/6 mouse plasma at 23.4 mg/kg, po administered as single dose measured 24 hrs by UPLC-MS/MS analysis; type: ADME, organism-based; summary of the method: as §2
[9] = AUClast in C57BL/6 mouse plasma at 23.4 mg/kg, po administered as single dose measured 24 hrs by UPLC-MS/MS analysis; type: ADME, organism-based; set-up: dose 23.4 mg/kg, time 0 - last, route oral; summary of the method: as §2
[10] = Apparent half-life of the terminal disposition phase in C57BL/6 mouse plasma at 23.4 mg/kg, po administered as single dose measured 24 hrs by UPLC-MS/MS analysis; type: ADME, organism-based; conditions: read-out: t1/2 lambda z (converted); summary of the method: as §2
[11] = Tmax in C57BL/6 mouse brain at 23.4 mg/kg, po administered as single dose measured 24 hrs by UPLC-MS/MS analysis; type: ADME, organism-based; summary of the method: as §2
[12] = AUClast in C57BL/6 mouse plasma at 24.5 mg/kg, iv administered as single dose measured 24 hrs by UPLC-MS/MS analysis; type: ADME, organism-based; set-up: dose 24.5 mg/kg, time 0 - last, route intravenous
Summary of the method: (§3)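 21 animals dosed at 0 min, 3 sacrificed at each of 0, 5, 15, 30 min, 1, 4 and 24 h. Plasma was extracted by protein precipitation with phospholipid removal. Brain was weighed, bead-homogenised in 50 mM ammonium formate and extracted in acidified organic solvent. Quantified by UPLC-MS/MS (MRM). Brain ng/g taken as ng/mL. Parameters came from noncompartmental analysis. Kp = AUClast brain/plasma.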

[13] = Apparent half-life of the terminal disposition phase in C57BL/6 mouse plasma at 24.5 mg/kg, iv administered as single dose measured 24 hrs by UPLC-MS/MS analysis; type: ADME, organism-based; conditions: read-out: t1/2 lambda z (converted); summary of the method: as §3
[14] = AUClast in C57BL/6 mouse brain at 24.5 mg/kg, iv administered as single dose measured 24 hrs by UPLC-MS/MS analysis; type: ADME, organism-based; set-up: dose 24.5 mg/kg, route intravenous, time 0 - last; summary of the method: as §3
[15] = Ratio of AUClast in brain to plasma in C57BL/6 mouse at 24.5 mg/kg, iv administered as single dose measured 24 hrs by UPLC-MS/MS analysis; type: ADME, organism-based; summary of the method: as §3
[16] = Apparent half-life of the terminal disposition phase in C57BL/6 mouse plasma at 24.5 mg/kg, sc administered as single dose measured 24 hrs by UPLC-MS/MS analysis; type: ADME, organism-based; conditions: read-out: t1/2 lambda z (converted)
Summary of the method: (§4)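 15 animals dosed, 3 sacrificed at each of 1, 2, 4, 6 and 24 h. Plasma and brain homogenate were extracted and quantified by UPLC-MS/MS. Parameters came from noncompartmental analysis. Values above or below the limit of quantification, or undetected, were omitted. Kp = AUClast brain/plasma.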

[17] = Tmax in C57BL/6 mouse brain at 24.5 mg/kg, sc administered as single dose measured 24 hrs by UPLC-MS/MS analysis; type: ADME, organism-based
Summary of the method: (§5)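 Brain portion homogenised in 50 mM ammonium formate with beads, acidified organic extraction, UPLC-MS/MS. ng/g read as ng/mL. Noncompartmental analysis; values above or below quantification limit, or undetected, excluded.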

[18] = Cmax in C57BL/6 mouse brain at 24.5 mg/kg, sc administered as single dose measured 24 hrs by UPLC-MS/MS analysis; type: ADME, organism-based; set-up: dose 24.5 mg/kg, route subcutaneous; summary of the method: as §4
[19] = AUClast in C57BL/6 mouse brain at 24.5 mg/kg, sc administered as single dose measured 24 hrs by UPLC-MS/MS analysis; type: ADME, organism-based; set-up: dose 24.5 mg/kg, time 0 - last, route subcutaneous; summary of the method: as §4
[20] = Cmax in C57BL/6 mouse plasma at 24.5 mg/kg, po administered as single dose measured 24 hrs by UPLC-MS/MS analysis; type: ADME, organism-based; set-up: dose 24.5 mg/kg, route oral; summary of the method: as §4
[21] = Tmax in C57BL/6 mouse brain at 24.5 mg/kg, po administered as single dose measured 24 hrs by UPLC-MS/MS analysis; type: ADME, organism-based; summary of the method: as §5
[22] = AUClast in C57BL/6 mouse brain at 24.5 mg/kg, po administered as single dose measured 24 hrs by UPLC-MS/MS analysis; type: ADME, organism-based; set-up: dose 24.5 mg/kg, route oral, time 0 - last; summary of the method: as §4

In the case of `CN(CC(=O)O)[C@H](CC#N)Cc1ccc(OCc2ccc(Cl)c(Cl)c2)cc1`, the remaining at 1 h, 1 µM [1] is reported as 39%, the Cmax [2] is reported as 52100 ng/mL and the AUC(0-t) at 24 h [3] is reported as 39100 ng·h/mL. It also gave a Tmax [4] of 5 min, a Cmax [5] of 305 ng/mL and an AUC(0-t) at 24 h [6] of 35100 ng·h/mL. For the same compound, the Tmax [7] was 1 h, the Tmax [8] was 1 h and the AUC(0-t) at 24 h [9] was 73000 ng·h/mL. The half-life [10] was 2.93 h and the Tmax [11] was 1 h.
Work on `C[C@H](Cc1ccc(OCc2ccc(Br)c(Cl)c2)cc1)N(C)CC(=O)O` yielded an AUC(0-t) at 24 h [12] of 94800 ng·h/mL, a half-life [13] of 3.93 h and an AUC(0-t) at 24 h [14] of 10700 ng·h/mL. The Kp at 24 h [15] was 0.11, the half-life [16] was 4.81 h and the Tmax [17] was 6 h. The Cmax [18] was 806 ng/mL, the AUC(0-t) at 24 h [19] was 12900 ng·h/mL and the Cmax [20] was 8530 ng/mL. The Tmax [21] was 6 h and the AUC(0-t) at 24 h [22] was 12600 ng·h/mL.
